Active and inactive are the calls of the source. The rule behind the calls is not given here.
Experiments:
T-24 = experiment: Induction of cell death in human T24 cells at 0.1 to 25 uM; format: cell-based; conditions: t-24, 25 µM
[1] = Induction of cell death in mouse SM1 cells at 0.1 to 25 uM; format: cell-based
[2] = biological target: T1, Protein deacetylase HDAC6 (Mus musculus) (UniProt Q9Z2V5); experiment: Inhibition of HDAC6 in mouse SM1 cells assessed as reduction in IL-6 stimulated PDL1 overexpression at 5 uM pretreated for 1 hr followed by IL-6 stimulation for overnight by western blot analysis; format: cell-based
T1 sequence (whole entry): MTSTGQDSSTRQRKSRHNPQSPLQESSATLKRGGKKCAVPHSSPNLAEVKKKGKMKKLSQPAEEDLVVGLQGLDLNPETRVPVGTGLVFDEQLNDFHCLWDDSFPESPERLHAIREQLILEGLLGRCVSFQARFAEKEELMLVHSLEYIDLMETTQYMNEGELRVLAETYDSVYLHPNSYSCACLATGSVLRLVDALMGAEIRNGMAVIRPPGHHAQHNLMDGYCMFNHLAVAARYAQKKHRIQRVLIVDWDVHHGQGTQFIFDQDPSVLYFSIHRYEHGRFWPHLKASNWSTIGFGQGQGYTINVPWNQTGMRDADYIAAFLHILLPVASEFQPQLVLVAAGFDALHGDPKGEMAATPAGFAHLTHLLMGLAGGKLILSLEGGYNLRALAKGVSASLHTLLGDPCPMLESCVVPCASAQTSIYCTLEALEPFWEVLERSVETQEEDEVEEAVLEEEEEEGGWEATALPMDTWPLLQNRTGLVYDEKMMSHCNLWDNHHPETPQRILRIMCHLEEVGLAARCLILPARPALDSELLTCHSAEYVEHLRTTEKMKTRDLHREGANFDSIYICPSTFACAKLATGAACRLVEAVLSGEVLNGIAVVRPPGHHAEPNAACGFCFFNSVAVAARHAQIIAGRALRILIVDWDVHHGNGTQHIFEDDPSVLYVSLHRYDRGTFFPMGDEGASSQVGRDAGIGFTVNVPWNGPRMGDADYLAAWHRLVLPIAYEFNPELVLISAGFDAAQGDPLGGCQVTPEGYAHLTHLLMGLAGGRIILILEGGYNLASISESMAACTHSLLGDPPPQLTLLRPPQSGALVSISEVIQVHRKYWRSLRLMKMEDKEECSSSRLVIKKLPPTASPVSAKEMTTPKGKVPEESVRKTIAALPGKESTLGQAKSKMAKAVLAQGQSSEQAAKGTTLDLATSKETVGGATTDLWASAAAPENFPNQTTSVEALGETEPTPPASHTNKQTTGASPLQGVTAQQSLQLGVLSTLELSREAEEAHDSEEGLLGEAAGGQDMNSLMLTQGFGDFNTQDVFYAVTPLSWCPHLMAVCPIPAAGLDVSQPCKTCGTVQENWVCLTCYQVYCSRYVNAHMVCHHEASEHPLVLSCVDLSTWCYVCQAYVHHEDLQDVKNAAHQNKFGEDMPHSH
Summary of the method: (§1)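 SM1 cells pretreated with 5 µM compound, then IL-6 overnight. Lysed in RIPA buffer with protease and phosphatase inhibitors, sonicated, protein quantified by BCA. Immunoblot for PD-L1 and STAT3 Y705 phosphorylation.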

[3] = biological target: T1, Protein deacetylase HDAC6 (Mus musculus); experiment: Inhibition of HDAC6 in mouse SM1 cells assessed as reduction in IL-6 stimulated STAT3 phosphorylation at Y705 residue at 5 uM pretreated for 1 hr followed by IL-6 stimulation for overnight by western blot analysis; format: cell-based; summary of the method: as §1
[4] = Mutagenicity in Salmonella typhimurium TA1537 assessed as induction of >= 3 fold increase in revertant colonies at 1.5 to 1000 ug/well in presence of S9 fraction by Ames test; format: toxicity, subcellular; conditions: salmonella enterica subsp. enterica serovar typhimurium
Summary of the method: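 Ames test with S. typhimurium TA98 and TA1537, with and without S9 mix. A positive call required a ≥ 2-fold (TA98) or ≥ 3-fold (TA1537) rise in mean revertant colonies over the concurrent negative/solvent control.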

[5] = Half life in human hepatocytes; format: ADME, cell-based, Hepatocyte
Summary of the method: (§2)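 Half-life in minutes measured in mouse and human hepatocytes.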

[6] = Half life in mouse hepatocytes; format: ADME, cell-based, Hepatocyte; summary of the method: as §2
[7] = biological target: T1, Protein deacetylase HDAC6 (Mus musculus); experiment: Inhibition of HDAC6 in mouse SM1 cells assessed as increase in acetylated alpha-tubulin level at 5 to 10 uM after 24 hrs by Western blot analysis; format: cell-based
[8] = Cytotoxicity against mouse SM1 cells at 0.1 to 25 uM by ApoTox-Glo triplex assay; format: cell-based
Summary of the method: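 SM1 cells treated with HDAC inhibitors, with pan-HDACi and assay controls on every plate. ApoTox-Glo triplex readout: viability fluorescence 400Ex/505Em, cytotoxicity fluorescence 485Ex/520Em, then caspase 3/7 reagent read by luminescence for apoptosis.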

Mus musculus [9] = experiment: Antitumor immunity against mouse SM1 cells implanted in flank of immunocompetent C57BL/6 mouse assessed as infiltration of intratumoral CD8+ cells at 25 mg/kg, ip administered 1 week post-implantation by flow cytometry; format: functional, organism-based
Mus musculus [10] = experiment: Antitumor immunity against mouse SM1 cells implanted in flank of immunocompetent C57BL/6 mouse assessed as infiltration of intratumoral CD4+ cells at 25 mg/kg, ip administered 1 week post-implantation by flow cytometry; format: functional, organism-based
PC-3 = experiment: Induction of cell death in human PC3 cells at 0.1 to 25 uM; format: cell-based; conditions: pc-3, 25 µM

In the case of `O=C(NCCc1cc(C(=O)NO)no1)c1ccc(Cl)c(Cl)c1`, the Activity (T-24) is reported as “Non-Toxic”, the Activity [1] is reported as “Non-Toxic” and the inhibition [2] is reported as “Active”. For the same molecule, the inhibition [3] was “Active”, the Activity [4] was “Non-Toxic” and the half-life [5] was 1.8 h. For the same molecule, the half-life [6] was 0.367 h, the inhibition [7] was “Active” and the Activity [8] was “Non-Toxic”. The Activity (Mus musculus [9]) was “Active”, the Activity (Mus musculus [10]) was “inactive” and the Activity (PC-3) was “Non-Toxic”.

From ChEMBL document CHEMBL4354804, “Discovery of a New Isoxazole-3-hydroxamate-Based Histone Deacetylase 6 Inhibitor SS-208 with Antitumor Activity in Syngeneic Melanoma Mouse Models” (J Med Chem, 2019)
